From ChEMBL document CHEMBL2429734, “Expedient Synthesis of SMAMPs via Click Chemistry” (ACS Med Chem Lett, 2013)

Assays:
[1] = Hemolytic activity in human RBC assessed as release of hamoglobin after 1 hr; type: ADME, cell-based, Erythrocyte; details: for HC50 at 1 h: human red blood cells
Method in brief: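 Lysis of human erythrocytes measured. HC50 was taken as the lowest concentration causing 50% lysis of the red blood cells.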

Klebsiella pneumoniae = experiment: Antibacterial activity against Klebsiella pneumoniae ATCC 13883 assessed as growth inhibition after 18 hrs by broth microdilution method in absence of 40% mouse serum; type: functional; details: ATCC 13883, 18 h
Method in brief: (§1)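 MIC determined by Hancock's method for cationic antimicrobial peptides, a slight modification of the CLSI microbroth dilution method, run in medium without mouse serum. Strains were S. aureus ATCC 27660, E. coli ATCC 25922, E. faecalis ATCC 29212, P. aeruginosa ATCC 10145 and K. pneumoniae ATCC 13883.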

Pseudomonas aeruginosa = experiment: Antibacterial activity against Pseudomonas aeruginosa ATCC 10145 assessed as growth inhibition after 18 hrs by broth microdilution method in absence of 40% mouse serum; type: functional; details: ATCC 10145, 18 h; method in brief: as §1
Enterococcus faecalis = experiment: Antibacterial activity against Enterococcus faecalis ATCC 29212 assessed as growth inhibition after 18 hrs by broth microdilution method in absence of 40% mouse serum; type: functional; details: ATCC 29212, 18 h; method in brief: as §1
Escherichia coli [2] = experiment: Antibacterial activity against Escherichia coli ATCC 25922 assessed as growth inhibition incubated for 30 mins prior to inoculation measured after 18 hrs by broth microdilution method in presence of 40% mouse serum; type: functional
Method in brief: (§2)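 Hancock-modified CLSI microbroth dilution MIC run in the presence of 40% mouse serum against S. aureus ATCC 27660 or E. coli ATCC 25922. 40% was the highest serum level used because bacterial growth was impaired at higher percentages.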

Escherichia coli [3] = experiment: Antibacterial activity against Escherichia coli ATCC 25922 assessed as growth inhibition after 18 hrs by broth microdilution method in absence of 40% mouse serum; type: functional; details: ATCC 25922, 18 h; method in brief: as §1
Staphylococcus aureus [4] = experiment: Antibacterial activity against Staphylococcus aureus ATCC 27660 assessed as growth inhibition incubated for 30 mins prior to inoculation measured after 18 hrs by broth microdilution method in presence of 40% mouse serum; type: functional; method in brief: as §2
Staphylococcus aureus [5] = experiment: Antibacterial activity against Staphylococcus aureus ATCC 27660 assessed as growth inhibition after 18 hrs by broth microdilution method in absence of 40% mouse serum; type: functional; details: ATCC 27660, 18 h; method in brief: as §1
[6] = Ratio of compound HC50 to pexiganan HC50 for human RBC; type: ADME, cell-based; details: erythrocyte
[7] = Selectivity ratio of HC50 for human RBC to MIC for Escherichia coli ATCC 25922; type: functional
[8] = Selectivity ratio of HC50 for human RBC to MIC for Staphylococcus aureus ATCC 27660; type: functional

| Molecule | HC50 at 1 h [1] [µg/mL] | MIC (Klebsiella pneumoniae) [µg/mL] | MIC (Pseudomonas aeruginosa) [µg/mL] | MIC (Enterococcus faecalis) [µg/mL] | MIC (Escherichia coli [2]) [µg/mL] | MIC (Escherichia coli [3]) [µg/mL] | MIC (Staphylococcus aureus [4]) [µg/mL] | MIC (Staphylococcus aureus [5]) [µg/mL] | Ratio [6] | Selectivity ratio [7] | Selectivity ratio [8] | HC50 ([1]; erythrocyte, 1 h) [µg/mL] |
| --- | --- | --- | --- | --- | --- | --- | --- | --- | --- | --- | --- | --- |
| NCCCOc1ccc(-n2cc(-c3ccc4ccc(-c5cn(-c6cc(OCCCN)c(OCCCN)c(OCCCN)c6)nn5)cc4c3)nn2)cc1OCCCN.O=C(O)C(F)(F)F.O=C(O)C(F)(F)F.O=C(O)C(F)(F)F.O=C(O)C(F)(F)F.O=C(O)C(F)(F)F | 94 | > 50 | 50 | 25 | 25 | 50 | 0.39 | 12.5 |  |  |  |  |
| NCCCOc1ccc(-n2cc(-c3ccc4ccc(-c5cn(-c6ccc(OCCCN)c(OCCCN)c6)nn5)cc4c3)nn2)cc1OCCCN.O=C(O)C(F)(F)F.O=C(O)C(F)(F)F.O=C(O)C(F)(F)F.O=C(O)C(F)(F)F | 81 | 50 | 50 | 25 | 3.13 | > 50 | 0.19 | 25 |  |  |  |  |
| NCCCOc1cc(OCCCN)cc(-c2ccc3ccc(-c4cc(OCCCN)cc(OCCCN)c4)cc3c2)c1.O=C(O)C(F)(F)F.O=C(O)C(F)(F)F.O=C(O)C(F)(F)F.O=C(O)C(F)(F)F | 194 |  |  |  | 25 |  | 1.56 |  |  |  |  |  |
| NCCCOc1cc(C#Cc2ccc3ccc(C#Cc4cc(OCCCN)cc(OCCCN)c4)cc3c2)cc(OCCCN)c1.O=C(O)C(F)(F)F.O=C(O)C(F)(F)F.O=C(O)C(F)(F)F.O=C(O)C(F)(F)F | 3.4 |  |  |  | 12.5 |  | 3.13 |  |  |  |  |  |
| NCCCOc1cc(OCCCN)cc(-n2cc(-c3ccc4c(ccc5cc(-c6cn(-c7cc(OCCCN)cc(OCCCN)c7)nn6)ccc54)c3)nn2)c1.O=C(O)C(F)(F)F.O=C(O)C(F)(F)F.O=C(O)C(F)(F)F.O=C(O)C(F)(F)F | 109 | > 50 | 25 | 50 | 12.5 | > 50 | 0.39 | 25 |  |  |  |  |
| NCCCOc1cccc(-n2cc(-c3ccc4ccc(-c5cn(-c6cccc(OCCCN)c6)nn5)cc4c3)nn2)c1.O=C(O)C(F)(F)F.O=C(O)C(F)(F)F |  | > 50 | > 50 | 50 | > 50 | > 50 | 12.5 | > 50 |  |  |  |  |
| NCCCOc1ccc(-n2cc(-c3cccc(-c4cn(-c5ccc(OCCCN)c(OCCCN)c5)nn4)c3)nn2)cc1OCCCN.O=C(O)C(F)(F)F.O=C(O)C(F)(F)F.O=C(O)C(F)(F)F.O=C(O)C(F)(F)F | > 1000 | > 50 | 50 |  | 6.25 | > 50 | 0.39 | 12.5 | 10 | > 160 | > 2500 |  |
| NCCCOc1cc(OCCCN)cc(-n2cc(-c3ccc4ccc(-c5cn(-c6cc(OCCCN)cc(OCCCN)c6)nn5)cc4c3)nn2)c1.O=C(O)C(F)(F)F.O=C(O)C(F)(F)F.O=C(O)C(F)(F)F.O=C(O)C(F)(F)F | 693 | 50 | > 50 | 25 | 6.25 | > 50 | 0.39 | 12.5 |  |  |  |  |
| PEXIGANAN ACETATE |  |  |  |  |  |  |  |  |  |  |  | 120 |
| NCCCOc1cc(-n2cc(-c3ccc4ccc(-c5cn(-c6cc(OCCCN)c(OCCCN)c(OCCCN)c6)nn5)cc4c3)nn2)cc(OCCCN)c1OCCCN.O=C(O)C(F)(F)F.O=C(O)C(F)(F)F.O=C(O)C(F)(F)F.O=C(O)C(F)(F)F.O=C(O)C(F)(F)F.O=C(O)C(F)(F)F | 828 | > 50 | 12.5 | 50 | 25 | 25 | 0.19 | 12.5 |  |  |  |  |
| NCCCOc1cccc(-n2cc(-c3cccc(-c4cn(-c5cccc(OCCCN)c5)nn4)c3)nn2)c1.O=C(O)C(F)(F)F.O=C(O)C(F)(F)F |  | > 50 | 25 | 25 | 25 | 25 | 12.5 | 50 |  |  |  |  |
